Experiment [1] in a line: Cytotoxicity against human UACC257 cells by SRB method. The class given is functional. In outline: (§1)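 NCI-60 in vitro screen panel of human tumor lines; GI50 (molar concentration giving 50% growth inhibition) and TGI (total growth inhibition) taken from dose–response data.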
For experiment [2], the system named is SN12C. In words: Cytotoxicity against human SN12C cells by SRB method. The class given is functional. In outline: as §1
Experiment [3] has as its system TK-10. In words: Cytotoxicity against human TK10 cells by SRB method. The class given is functional. In outline: as §1
(Sulforhodamine B stains cellular protein and so reports cell mass.)

Experiment [4] concerns SR. In words: Cytotoxicity against human SR cells by SRB method. The class given is functional. In outline:
as §1

Experiment [5] has as its system SNB-75. Put plainly: Cytotoxicity against human SNB75 cells by SRB method. The class given is functional. Put shortly:
as §1

Experiment [6] relates to K562. In words: Cytotoxicity against human K562 cells by SRB method. It is filed as functional. In outline: (§2)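 NCI-60 in vitro drug screening panel. Values are the molar concentrations giving 50% growth inhibition (GI50) and total growth inhibition (TGI).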
A short description of experiment [7]: Cytotoxicity against human OVCAR4 cells by SRB method. The class given is functional. In outline: as §2
In experiment [8] the test system is HeLa. In words: Cytotoxicity against human HeLa cells assessed as reduction of colony formation incubated for 4 hrs followed by compound washout measured after 14 days relative to vehicle-treated control. The class given is functional, cell-based. Put shortly:
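HeLa cells (300) were plated in dishes and treated with vehicle (DMSO) or compound for 4 h. They were then washed with DPBS and given fresh medium. After 14 days, colonies were fixed, stained with 0.5% crystal violet in 10% methanol and counted. Analysis was one-way ANOVA with Dunnett's post hoc test against vehicle.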

Setting [9] is: read-out: LC50 (the source's name).

For orientation: GI50 means the concentration at which growth is held to half of that of the control. A high value points to less potent growth inhibition. A word on the TGI: it is the concentration giving total growth inhibition. A high value points to less potent growth arrest. In the case of `CC(C)[C@@]12SS[C@]3(C(=O)N1C)[C@@H](O)[C@]1(C45c6ccccc6N[C@H]4N4C(=O)[C@@]6(CO)SS[C@@]4(C(=O)N6C)[C@H]5O)c4ccccc4N[C@@H]1N3C2=O` (some centres not stated), the GI50 worked out at 8.7 nM in experiment [1] (UACC-257); 22.9 nM in experiment [2]; 11.7 nM in experiment [3]; 11.2 nM in experiment [4]; 13.5 nM in experiment [5]; 14.8 nM in experiment [6]. In experiment [7] (OVCAR-4), the GI50 is 5.9 nM. The TGI was found to be 19.5 nM in experiment [1] (UACC-257); 525 nM in experiment [2]; 24.5 nM in experiment [3]; 31.6 nM in experiment [4]; 50.1 nM in experiment [5]; 115 nM in experiment [6]. The TGI in experiment [7] (OVCAR-4) was 12.9 nM. The CC50 in experiment [1] (UACC-257, read-out: LC50 (the source's name)) is 43.7 nM; in experiment [2] (setting [9]), 1780 nM; in experiment [3] (setting [9]), 57.5 nM; in experiment [4] (setting [9]), more than 50 µM; in experiment [5] (setting [9]), 158 nM; in experiment [6] (setting [9]) it was more than 50 µM. In addition, in experiment [7] (OVCAR-4, read-out: LC50 (the source's name)), the CC50 is 27.5 nM. In experiment [8], the Activity result is “Dose-dependent effect”.

The record behind these values is ChEMBL document CHEMBL3351594, “Cytotoxic dimeric epipolythiodiketopiperazines from the ascomycetous fungus Preussia typharum” (J Nat Prod, 2014).
